Results on nine compounds are retold here after ChEMBL document CHEMBL3399918, “In vitro radical scavenging and cytotoxic activities of novel hybrid selenocarbamates” (Bioorg Med Chem, 2015).

The subject of data set [1] is MCF7. As to the kind of experiment: Cytotoxicity against human MCF7 cells after 72 hrs by MTT assay. Type of data set: functional. The note with it: MCF7, 72 h; for CC50: read-out: LC50 (the source's name). The gist of the method: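 MCF-7 cells grown in EMEM with 10% foetal calf serum, 2 mM L-glutamine, 100 units/mL penicillin, 100 µg/mL streptomycin. Exposed to five concentrations between 0.01 and 100 μM for 72 h, 37 °C, humidified 5% CO2; MTT read-out. GI50, TGI, LC50 relative to untreated controls; ≥3 independent experiments in quadruplicate.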
Background: Tetrazolium dyes change colour on reduction, which living cells bring about.

Data set [2] relates to HT-29. As to the kind of experiment: Cytotoxicity against human HT-29 cells after 72 hrs by MTT assay. Type of data set: functional. The note with it: HT-29, 72 h. The gist of the method: (§1)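 CCRF-CEM, HT-29, PC-3 and HTB-54 cells grown in RPMI 1640 with 10% foetal calf serum, 2 mM L-glutamine, penicillin/streptomycin, 10 mM HEPES (pH 7.4). Five concentrations, 0.01–100 μM, 72 h at 37 °C, 5% CO2; MTT read-out. GI50, TGI and LC50 versus untreated controls; at least 3 independent experiments in quadruplicate.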

In data set [3] the test system is CCRF-CEM. As to the kind of experiment: Cytotoxicity against human CCRF-CEM cells after 72 hrs by MTT assay. Type of data set: functional. The gist of the method:
as §1

Data set [4] can be described thus: Cytotoxicity against human PC3 cells after 72 hrs by MTT assay. Type of data set: functional. The note with it: PC-3, 72 h. The essentials: as §1
Data set [5] in a line: Cytotoxicity against human HTB-54 cells after 72 hrs by MTT assay. Type of data set: functional. The note with it: HTB-54, 72 h; for CC50: read-out: LC50 (the source's name). The gist of the method:
as §1

A short description of data set [6]: Cytotoxicity against human 184B5 cells after 72 hrs by MTT assay. Type of data set: cell-based. The note with it: for GI50 at 72 h: 184B5 cells; for LC50 / TGI: 184b5, 72 h. The gist of the method: (§2)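 Non-malignant lines: 184B5 (normal breast) in Hams F-12/DMEM (50:50) with published supplements; BEAS-2B (bronchial epithelium) in Hams F-12/DMEM (50:50) with 10% foetal calf serum, 2 mM L-glutamine, penicillin/streptomycin. Compounds at five concentrations, 0.01–100 μM, 72 h, 37 °C, 5% CO2; MTT read-out. GI50, TGI, LC50 relative to untreated controls; ≥3 independent experiments in quadruplicate.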

Data set [7] can be described thus: Cytotoxicity against human BEAS2B cells after 72 hrs by MTT assay. Type of data set: cell-based, BEAS-2B. The conditions noted are these: for GI50 at 72 h: BEAS2B cells; for LC50 / TGI: beas-2b, 72 h. The gist of the method:
as §2

Data set [8] is described as follows: Antioxidant activity assessed as ABTS radical scavenging activity by measuring Trolox equivalent antioxidant capacity after 6 mins. Type of data set: physicochemical. The note with it: 0.1 h. The essentials: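 ABTS dissolved in deionized water at 1 mg/mL, oxidised to radical cation with potassium persulfate (2.45 mM final), kept overnight at room temperature in dark, then diluted with 50% ethanol to A741 = 0.700 ± 0.02. Compound (1 mg/mL ethanol stock) added 1:10 (0.1 mg/mL); A741 decrease read after 6 min against 50% ethanol blank. Trolox positive control; quadruplicate; TEAC from calibration curve.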

As a reminder, the GI50 is the concentration at which growth is held to half of that of the control. A lower GI50 goes with more potent growth inhibition. As usually defined, the TGI is the concentration at which net growth stops. As a reminder, the LC50 is the concentration lethal to half of the exposed cells or organisms. A high value points to lower toxicity. For `O=C(Nc1ccc([Se][Se]c2ccc(NC(=O)OCC3c4ccccc4-c4ccccc43)cc2)cc1)OCC1c2ccccc2-c2ccccc21`, the GI50 in data set [1] was found to be 22.6 µM; in data set [2] it was 17.8 µM; in data set [3], 14.9 µM; in data set [4], 9.2 µM; in data set [5], 36.8 µM. In addition, the TGI in data set [1] worked out at 52.9 µM; in data set [2], 49 µM; in data set [3], 43.2 µM; in data set [4], 38.8 µM; in data set [5] it was 60.5 µM; in data set [6] it was 19.7 µM. In data set [7], this compound gave a concentration for total growth inhibition (TGI) of 27.9 µM. In addition, the CC50 in data set [1] amounted to 83.3 µM; in data set [5], 84.3 µM. Besides, the LC50 turned out to be 80.3 µM in data set [2], 71.4 µM in data set [3], 59.4 µM in data set [6] and 64.1 µM in data set [7]. Further, the LC50 (concentration causing 50% net cell kill) in data set [4] was 70.3 µM. The results for the GI50 at 72 h in data set [6] and in data set [7] were 6.5 µM and 7.1 µM, respectively. The Activity in data set [8] is 0.93 µg/µL.

With `COc1ccc(OC(=O)Nc2ccc([Se]C#N)cc2)cc1`, the GI50 in data set [1] was found to be 22.4 µM; in data set [2], 13.6 µM; in data set [3], 13 µM; in data set [4], 7.5 µM; in data set [5], 23.7 µM. In addition, the TGI in data set [1] was found to be 48.2 µM; in data set [2], 41.5 µM; in data set [3], 41.5 µM; in data set [4], 44.6 µM; in data set [5], 48.5 µM; in data set [6] it was 19.2 µM. The TGI in data set [7] was found to be 48.4 µM. Also, the CC50 was 74.1 µM in data set [1] and 73.3 µM in data set [5]. In addition, the LC50 in data set [2] came to 69.6 µM; in data set [3] it was 70 µM; in data set [6], 59.6 µM; in data set [7], 71.6 µM. In data set [4], this compound showed an LC50 (concentration causing 50% net cell kill) of 71.6 µM. The concentration for 50% growth inhibition (GI50) at 72 h stood at 4.5 µM in data set [6] and 25.2 µM in data set [7]. In data set [8], the Activity was 2.58 µg/µL.

`N#C[Se]c1ccc(NC(=O)OCc2ccc([N+](=O)[O-])cc2)cc1`: the GI50 in data set [1] is 11.8 µM; in data set [2], 22.4 µM; in data set [3], 9.3 µM; in data set [4] it was 9 µM; in data set [5], 22.9 µM. The TGI in data set [1] was found to be 40.7 µM; in data set [2], 47.1 µM; in data set [3], 38.3 µM; in data set [4] it was 36.5 µM; in data set [5] it was 47.6 µM; in data set [6], 18 µM. The TGI in data set [7] came out at 32.8 µM. Further, the figures for the CC50 in data set [1] and in data set [5] were 69.5 µM and 72.4 µM, respectively. For the same compound, the LC50 stood at 71.9 µM in data set [2], 68.8 µM in data set [3], 58.5 µM in data set [6] and 65.8 µM in data set [7]. The compound further registered an LC50 (concentration causing 50% net cell kill) in data set [4] of 67.6 µM. For the same compound, the GI50 at 72 h came out at 6 µM in data set [6] and 7.7 µM in data set [7]. For the same compound, in data set [8], the Activity was found to be 9.66 µg/µL.

With `COc1cc([C@@H]2c3cc4c(cc3[C@@H](O[C@@H]3O[C@@H]5CO[C@@H](C)O[C@H]5[C@H](O)[C@H]3O)[C@H]3COC(=O)[C@H]23)OCO4)cc(OC)c1O` [ETOPOSIDE], the GI50 in data set [1] came out at 19.9 µM; in data set [2], 31.6 µM; in data set [3], 1.6 µM; in data set [4], 0.6 µM. Moreover, the TGI in data set [1] was over 100 µM; in data set [2] it was over 100 µM; in data set [3], 50.5 µM; in data set [4] it was 4 µM. For the same compound, the CC50 in data set [1] was over 100 µM.

Turning to `O=C(Nc1ccc([Se][Se]c2ccc(NC(=O)OCc3ccc([N+](=O)[O-])cc3)cc2)cc1)OCc1ccc([N+](=O)[O-])cc1`, the GI50 in data set [1] is 20.6 µM; in data set [2], 16.7 µM; in data set [3], 8.6 µM; in data set [4], 6.4 µM; in data set [5] it was 31.8 µM. Further, the TGI worked out at 52.8 µM in data set [1]; 46.3 µM in data set [2]; 36.5 µM in data set [3]; 27.1 µM in data set [4]; 55.6 µM in data set [5]; 13.8 µM in data set [6]. This compound also came in with a TGI in data set [7] of 22.5 µM. The CC50 in data set [1] stood at 85 µM; in data set [5] it was 79.4 µM. For the same compound, the LC50 was 75.9 µM in data set [2], 68.1 µM in data set [3], 56.5 µM in data set [6] and 61.6 µM in data set [7]. In data set [4], this compound registered an LC50 (concentration causing 50% net cell kill) of 69.2 µM. Also, the figures for the GI50 at 72 h in data set [6] and in data set [7] were 6 µM and 6.3 µM, respectively.

With `O=C(Nc1ccc([Se][Se]c2ccc(NC(=O)Oc3ccc(F)cc3)cc2)cc1)Oc1ccc(F)cc1`, the 50% growth inhibitory concentration (GI50) in data set [1] was determined as 8 µM; in data set [2], 18.5 µM; in data set [3], 8.7 µM; in data set [4], 4.9 µM; in data set [5], 26.7 µM. The TGI in data set [1] stood at 33.7 µM; in data set [2], 51.9 µM; in data set [3], 37.6 µM; in data set [4], 31.3 µM; in data set [5], 51.8 µM; in data set [6], 8.6 µM. The compound also returned a TGI in data set [7] of 23.5 µM. For the same compound, the CC50 in data set [1] was 64.3 µM; in data set [5], 77 µM. The LC50 in data set [2] worked out at 85.3 µM; in data set [3], 68.8 µM; in data set [6], 47.8 µM; in data set [7] it was 61.8 µM. Also, the LC50 (concentration causing 50% net cell kill) in data set [4] stood at 64.5 µM. In addition, the GI50 at 72 h came to 3.7 µM in data set [6] and 0.7 µM in data set [7].

Take `Cc1ccc(OC(=O)Nc2ccc([Se]C#N)cc2)cc1`: the 50% growth inhibitory concentration (GI50) came to 9.9 µM in data set [1]; 8.8 µM in data set [2]; 17.4 µM in data set [3]; 7.6 µM in data set [4]; 17.3 µM in data set [5]. The TGI in data set [1] amounted to 39.9 µM; in data set [2] it was 38.8 µM; in data set [3], 44.7 µM; in data set [4], 32.3 µM; in data set [5] it was 44.2 µM; in data set [6], 8.7 µM. Moreover, the TGI in data set [7] amounted to 15.3 µM. In addition, the results for the CC50 in data set [1] and in data set [5] were 69.8 µM and 71.1 µM, respectively. Besides, the LC50 in data set [2] was determined as 68.7 µM; in data set [3], 72 µM; in data set [6], 46.9 µM; in data set [7], 58.3 µM. In data set [4], this compound showed an LC50 (concentration causing 50% net cell kill) of 65.1 µM. Moreover, the GI50 at 72 h in data set [6] was determined as 4.4 µM; in data set [7], 5.6 µM.

Consider `C=CCOC(=O)Nc1ccc([Se]C#N)cc1`, for which the GI50 in data set [1] was 15 µM; in data set [2], 24.5 µM; in data set [3], 9.2 µM; in data set [4], 17.6 µM; in data set [5], 27 µM. The TGI in data set [1] was 43.1 µM; in data set [2] it was 48.6 µM; in data set [3], 38.1 µM; in data set [4] it was 44.7 µM; in data set [5] it was 50.1 µM; in data set [6] it was 9.8 µM. In data set [7], the TGI amounted to 47.4 µM. Moreover, the CC50 came to 71.2 µM in data set [1] and 73.3 µM in data set [5]. Besides, the LC50 in data set [2] turned out to be 72.8 µM; in data set [3], 68.6 µM; in data set [6] it was 53.8 µM; in data set [7], 73.5 µM. In data set [4], this compound displayed an LC50 (concentration causing 50% net cell kill) of 71.8 µM. In addition, the GI50 at 72 h in data set [6] turned out to be 5 µM; in data set [7] it was 21.4 µM.

On to `O=C(Nc1ccc([Se][Se]c2ccc(NC(=O)Oc3ccc(Cl)cc3)cc2)cc1)Oc1ccc(Cl)cc1`, for which the GI50 in data set [1] is 12.4 µM; in data set [2], 9.9 µM; in data set [3] it was 10.8 µM; in data set [4], 1 µM; in data set [5], 28.6 µM. Also, the TGI in data set [1] was found to be 46 µM; in data set [2], 43.4 µM; in data set [3] it was 43.4 µM; in data set [4] it was 28.1 µM; in data set [5] it was 60.8 µM; in data set [6] it was 8.9 µM. The same compound returned a TGI in data set [7] of 26.6 µM. Moreover, the CC50 turned out to be 79.6 µM in data set [1] and 93 µM in data set [5]. Moreover, the LC50 in data set [2] was found to be 76.9 µM; in data set [3], 76 µM; in data set [6], 52.6 µM; in data set [7] it was 64.7 µM. This compound had an LC50 (concentration causing 50% net cell kill) in data set [4] of 82.6 µM. Besides, the GI50 at 72 h in data set [6] turned out to be 2.5 µM; in data set [7], 0.1 µM.
